Assay results taken from ChEMBL document CHEMBL3244220, “Diuretic activity of Mannich base derivatives of ethacrynic acid and certain ethacrynic acid analogues” (J Med Chem, 1978).
The source made the active and inactive calls. No cut-off for these calls is given here.

How the values were obtained:
Canis familiaris [1] = experiment: Diuretic activity in mongrel dog assessed as decrease in glomerular filtration rate during 2 hrs period at 17 umol/kg, iv for 10 mins; assay type: functional, organism-based; details: Canis lupus familiaris, Urine
How it was run: (§1)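 Single 17.0 μmol/kg iv dose in 10 mL 0.9% saline, given over 10 min; sodium salts formed with NaHCO3 where needed. GFR from plasma and urine inulin; Na by flame photometry. Changes per kg computed for each 10-min period after dosing minus the predrug period; mean Δ ± SEM, paired comparison, p < 0.05.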

[2] = Biotransformation in mongrel dog assessed as ethacrynic acid-glutathione in urine at 17 umol/kg, iv for 10 mins after 2 hrs; assay type: ADME, organism-based, Canis lupus familiaris; details: in vivo
How it was run: (§2)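 Dogs given 17.0 μmol/kg iv in 10 mL 0.9% saline, prepared 3–5 min before dosing and infused over 10 min. Urine collected for 2 h after dosing and freeze-dried in 1-h portions; control urine from nine 10-min predrug periods handled the same way. Residues taken up in H2O and run on cellulose TLC in n-BuOH–C6H6–MeOH–H2O (20:10:12.5:10); spots located by UV and ninhydrin.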

[3] = Solubility of the compound in 0.9% saline; assay type: physicochemical; details: buffer
Canis familiaris [4] = experiment: Toxicity in mongrel dog assessed as change in blood pressure at 17 umol/kg, iv for 10 mins; assay type: organism-based, Canis lupus familiaris; details: in vivo
[5] = Metabolic stability in dog urine assessed as ethacrynic acid release after 72 hrs at pH 7 +/- 0.5 by NMR/TLC analysis; assay type: ADME, tissue-based, Canis lupus familiaris; details: pH 7, 72 h
[6] = Biotransformation in mongrel dog assessed as ethacrynic acid-cysteine in urine at 17 umol/kg, iv for 10 mins after 2 hrs; assay type: ADME, organism-based, Canis lupus familiaris; details: in vivo; how it was run: as §2
Canis familiaris [7] = experiment: Toxicity in mongrel dog assessed as increase in systolic pressure at 17 umol/kg, iv for 10 mins; assay type: organism-based, Canis lupus familiaris; details: in vivo
Canis familiaris [8] = experiment: Toxicity in mongrel dog assessed as increase in diastolic pressure at 17 umol/kg, iv for 10 mins; assay type: organism-based, Canis lupus familiaris; details: in vivo
Canis familiaris [9] = experiment: Inhibition of ethacrynic acid-induced diuresis in mongrel dog assessed as decrease in glomerular filtration rate during 2 hrs period at 17 umol/kg, iv for 10 mins; assay type: organism-based, Canis lupus familiaris; details: in vivo
How it was run: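 Dogs received 17.0 μmol/kg iv over 10 min, and renal parameters were followed for 2 h. Sodium ethacrynate, 3.3 μmol/kg iv in 10 mL saline over 10 min, was then given. Inulin GFR/kg and Na excretion/kg were taken per 10-min period as change from the predrug value; mean Δ ± SEM; paired comparison, p < 0.05.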

Canis familiaris [10] = experiment: Diuretic activity in mongrel dog assessed as decrease in rate of sodium excretion during 2 hrs period at 17 umol/kg, iv for 10 mins; assay type: functional, organism-based; details: Canis lupus familiaris, Urine; how it was run: as §1

| Compound | Activity (Canis familiaris [1]) | Drug metabolism [2] | solubility [3] | Activity (Canis familiaris [4]) | Stability [5] | Drug metabolism [6] | Activity (Canis familiaris [7]) | Activity (Canis familiaris [8]) | Activity (Canis familiaris [9]) | Activity (Canis familiaris [10]) |
| --- | --- | --- | --- | --- | --- | --- | --- | --- | --- | --- |
| CCC(CN(C)C)C(=O)c1ccc(OCC(=O)O)c(Cl)c1Cl.Cl (stereo not given) | Active | metabolite_detected | soluble | Non-toxic | Unstable | metabolite_detected | – | – | – | – |
| C=C(C)C(=O)c1ccc(OCC(=O)[O-])c(Cl)c1Cl.[Na+] | Active | – | – | – | – | – | Toxic | Toxic | – | – |
| C=C(CC)C(=O)c1ccc(OCC(=O)[O-])cc1.[Na+] | inactive | – | – | Non-toxic | – | – | – | – | Non-toxic | – |
| CN(C)CC(C)(C)C(=O)c1ccc(OCC(=O)O)c(Cl)c1Cl.Cl | inactive | – | soluble | Non-toxic | Stable | – | – | – | Toxic | inactive |
| C=C(CC)C(=O)c1ccc(OCC(=O)[O-])c(Cl)c1Cl.[Na+] [ETHACRYNATE SODIUM] | Active | – | – | Non-toxic | – | – | – | – | – | – |
| CCC(CN(C)C)C(=O)c1ccc(OCC(=O)O)cc1.Cl (stereo not given) | inactive | – | soluble | Non-toxic | Stable | – | – | – | Non-toxic | – |
